KCNQ1 block – inhibitors of human KCNQ1 potassium channel; P51787; CHO-K1 KCNQ1, FluxOR thallium flux fluorescence; hits give high values; B-score at 10 µM; 310,000 tested, 1.3% active; AID 2642;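 active = compounds whose thallium flux B-score, printed positive for inhibition, exceeds three library SD while starting fluorescence stays within three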;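 also: channel opened by potassium depolarization with thallium stimulus after 20 min compound exposure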
KCNQ1 act – potentiators or activators of human KCNQ1 potassium channel; 310,000 tested, 0.35% active; P51787; CHO-K1 KCNQ1, thallium flux FluxOR fluorescence; hits give high values; B-score at 10 µM;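 active = fluorescence ratio B-score, a plate-corrected score, at least three library SD, with initial intensity B-score within 5 SD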
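Material: CHO-K1 cells stably expressing KCNQ1. Medium: assay buffer for compound exposure, DMSO matched across wells. Reagent: K+/Tl+ depolarizing stimulus. Compound dosing: single-concentration screen. Times: 37 °C overnight plating, 90-min dark dye load, 20-min compound pretreatment. Technique: FluxOR Tl+ flux fluorescence.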
KCNK3 block – human KCNK3 channel inhibition, primary screen; O14649; CHO-KCNK3 thallium flux, FluxOR fluorescence; hits give low values; B-score at 10 µM; 340,000 tested, 0.84% active;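 active = B-score under library mean minus 4 SD, starting fluorescence ratio at most library mean plus 5 SD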;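 also: more negative B-score means stronger inhibition of thallium flux through KCNK3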
KCNK9 inh – inhibitors of human KCNK9 two-pore domain potassium channel; B-score at 10 µM; Q9NPC2; HEK293 KCNK9, FluxOR thallium flux fluorescence; hits give low values; 310,000 tested, 1.2% active; AID 488922;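 active = ratio B-score over 3 SD below the library mean, with starting fluorescence within 5 SD of its mean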;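 also: negative B-score means less thallium flux so channel inhibition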
Kir21 block – inhibitors of mouse Kir2.1 inward-rectifier potassium channel | HEK293-Kir2.1, FluxOR thallium flux fluorescence; hits give low values | P35561 | B-score at 10 µM | 310,000 tested, 0.85% active;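 active = fluorescence ratio B-score at or below minus 3 SD of library scores, with starting-brightness B-score within 2 SD, cut at about -4.2 in these data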;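 also: channel flux triggered by added potassium and thallium sulfate stimulus; B-score of peak minus minimum fluorescence over baseline after thallium stimulus; more negative B-score means stronger Kir2.1 block with less thallium influx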
Target sequence (P35561 whole entry, looked up): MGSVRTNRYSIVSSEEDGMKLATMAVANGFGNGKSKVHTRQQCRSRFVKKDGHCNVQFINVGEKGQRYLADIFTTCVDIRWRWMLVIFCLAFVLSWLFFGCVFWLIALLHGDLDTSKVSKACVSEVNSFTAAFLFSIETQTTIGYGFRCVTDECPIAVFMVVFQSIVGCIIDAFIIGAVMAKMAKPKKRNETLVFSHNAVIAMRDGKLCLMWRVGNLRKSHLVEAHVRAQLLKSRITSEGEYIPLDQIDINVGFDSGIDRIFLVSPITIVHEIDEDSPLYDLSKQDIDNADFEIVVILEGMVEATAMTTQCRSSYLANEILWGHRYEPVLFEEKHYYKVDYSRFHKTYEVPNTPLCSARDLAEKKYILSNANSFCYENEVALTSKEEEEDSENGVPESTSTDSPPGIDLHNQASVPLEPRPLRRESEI
hERG protect – shields human hERG channel from block by proarrhythmic agents. Q12809. CHO-hERG, FluxOR thallium flux, dofetilide IC70 present. activation (rescue from dofetilide block), less the hit threshold, % at 10 µM. 310,000 tested, 0.51% active. AID 1511;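 active = activation above the mean of controls blocked by dofetilide plus 5 SD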;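 also: thallium influx through hERG after potassium depolarization seen as dye fluorescence rise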
Each line names hits and unclear results; the compound was inactive in the other large screens; ! = a repeat was not active. Hits are enriched below; roughly 3.8% of the tested compounds scored in any of these assays.

CCCCn1c(N)c(N(CCOC)C(=O)c2ccc(C)c(S(=O)(=O)N3CCOCC3)c2)c(=O)[nH]c1=O	none
C=CCNC(=O)NC(=O)Cn1c(=O)c2c(ncn2CC)n(Cc2ccccc2)c1=O	none
CCC(C)Sc1cc(-c2nc3ccccn3c2NC2CCCCC2)ccc1OC (stereo not drawn)	KCNQ1 block 8
O=C(Nc1ccccc1C(=O)O)c1cncc(Br)c1	hERG protect 6.6
COc1cccc(/C=N/NC(=O)C(=O)N/N=C/c2cccc(OC)c2O)c1O	none (no result: KCNQ1 block, KCNQ1 act, KCNK9 inh, Kir21 block, hERG protect)
CCOc1ccc2nc(N3C(=O)/C(=C/c4ccc(Cl)cc4)NC3=S)sc2c1	KCNQ1 act 26
CCOC(=O)CC(=O)CSC1=C(C#N)C(c2ccccc2OC)CC(=O)N1 (stereo not drawn)	none
COc1cc(/C=C2/C(=N)N3C(=NC2=O)SN=C3S(C)(=O)=O)ccc1OS(=O)(=O)c1ccccc1	none (no result: KCNK3 block)
COC(C/C=C\C(=O)[C@H](C)OCc1ccccc1)OC	none
CCCOC(=O)NC(CC)COC(=O)Nc1cc(C)ccc1C (stereo not drawn)	none
CC(C)OC(=O)CN1C(=O)S/C(=C/c2ccc(N3CCCCC3)o2)C1=O	KCNK9 inh -7.8
Cc1cccc(C)c1NC(=O)C(NC=O)c1ccc(Cl)cc1 (stereo not drawn)	none
CCOC(=O)Cc1csc(NC(=O)COc2ccc(N(C)S(=O)(=O)c3ccc(C)cc3)cc2)n1	KCNK9 inh -6.8
OCCN(CCO)CC(O)COCCC12CC3CC(CC(C3)C1)C2 (stereo not drawn)	KCNQ1 block 8
C=CCn1c(O)c(N=NC(=S)Nc2ccccc2C)c2cc(S(=O)(=O)N3CCOCC3)ccc21	KCNQ1 act 9
O=C1CCC(c2ccccc2)=NN1	none
COc1cc(OC)cc(C(=O)NNC(=O)CCCOc2ccccc2)c1	none (no result: KCNQ1 block, KCNQ1 act, KCNK9 inh, Kir21 block, hERG protect)
CN1CCN(C(=O)Nc2ccc([N+](=O)[O-])cc2)CC1	none
CCc1ccccc1NC(=O)N1C2CCCC1CC(NC(C)=O)C2 (stereo not drawn)	hERG protect 6.0
O=c1oc(-c2ccccc2)cc(Cl)c1Cl	KCNQ1 block 6
Oc1ccc(Oc2ccc3c(C(F)(F)F)cc(C(F)(F)F)nc3n2)cc1	none
N#CC(c1cccc(C(F)(F)F)c1)(c1ncc(C(F)(F)F)cc1Cl)N1CCOCC1 (stereo not drawn)	none
Cc1c(C(=O)NC2CCCc3ccccc32)cccc1[N+](=O)[O-] (stereo not drawn)	none
CCc1ccc(CNCc2ccc(F)cc2)cc1	Kir21 block -6.9
O=C(NC1CCCCC1)N1CCC(n2cnc3ccccc32)CC1	hERG protect 6.2
COc1ncnc2c1oc1ccccc12	none
COc1ccc(C(=O)N2CCC(C(N)=O)CC2)cc1S(=O)(=O)N1CCCC1	none (no result: KCNQ1 block, KCNQ1 act, KCNK9 inh, Kir21 block, hERG protect)
O=C(c1cccs1)N1CCN(c2ncc(C(F)(F)F)cc2Cl)CC1	none
Cc1nc2ccc(NC(=O)c3ccc(Cl)c([N+](=O)[O-])c3)cc2s1	none
COc1ccc(C(c2nnnn2C2CCCCC2)N2CCN(c3ccc(OC)cc3)CC2)cc1 (stereo not drawn)	none
COc1cccc(C(c2nnnn2Cc2ccccc2)N2CCN(C3CCCC3)CC2)c1OC (stereo not drawn)	none
C=CCn1c(SCC(=O)Nc2ccccc2C)nc2sc(C)c(C)c2c1=O	none
COc1ccc(N2C(=O)CC(N3CCN(S(=O)(=O)c4c(C)cc(C)cc4C)CC3)C2=O)cc1 (stereo not drawn)	none (no result: KCNQ1 block, KCNQ1 act, KCNK9 inh, Kir21 block, hERG protect)
Cc1nc2cc(-c3ccc(Cl)cc3)nn2c(NCCN(C)C)c1C	Kir21 block -4.6
COc1ccc(NC(=O)c2ccc(COCC(F)(F)C(F)F)cc2)cc1	hERG protect 13
Cc1cc(C)nc(SCC(=O)N(C)CC(=O)Nc2c(Cl)cccc2Cl)n1	none
CCCC[C@H](CN(N=O)[C@@H](Cc1ccccc1)CN(C)N=O)N(CCc1ccccc1)N=O	KCNQ1 block 6
COc1cccc(CNCC(O)COc2ccc(C(=O)c3ccccc3)cc2)c1 (stereo not drawn)	Kir21 block -5.4
CC1CCN(c2ccccc2NC(=S)NC(=O)c2cccs2)CC1	KCNQ1 act 14
CCN(c1ccccc1)S(=O)(=O)c1ccc(NC(=O)c2nc(S(C)(=O)=O)ncc2Cl)cc1	KCNQ1 act 17
COc1ccc(Cn2c(O)c(/C=N/NC(=O)c3cccnc3)c3ccccc3c2=O)cc1	none
CCOCc1cn(CC(=O)c2ccc(Cl)cc2)c(C)nc1=N	none
O=C(NC(=S)Nc1ccccc1)c1cccs1	KCNQ1 act 11, hERG protect 10
Cc1ccc(C)n1-c1ccc(N2CCOCC2)c([N+](=O)[O-])c1	none
COc1ccc2[nH]c3c(N4CC(C)OC(C)C4)ncnc3c2c1 (stereo not drawn)	none (no result: KCNK3 block)
Cc1nn(CCc2nn[nH]n2)c2nc(-c3ccc(C4CCCCC4)cc3)cc(C(F)(F)F)c12	KCNQ1 act 50
CCc1cc(C(=O)NC2CCCc3c2cnn3-c2cccc(C)c2C)n(C)n1 (stereo not drawn)	KCNQ1 block 11 (no result: KCNK3 block)
CCC(=O)N(CCC(c1ccccc1)c1ccco1)Cc1cccs1 (stereo not drawn)	KCNK9 inh -14, Kir21 block -7.4
Nc1nnnn1/N=C/c1cc(Cl)cc(Cl)c1O	none
CN(c1ccccc1)c1ccc(/C=C/[N+](=O)[O-])cc1	Kir21 block -11
O=C(CSc1ccc([N+](=O)[O-])cn1)Nc1ccccc1N1CCOCC1	Kir21 block -4.6
CCOC(=O)C1CCCN(C2=C(NS(=O)(=O)c3ccc(Br)cc3)C(=O)c3ccccc3C2=O)C1 (stereo not drawn)	none
Cc1nn(CCC(=O)O)c2nc(-c3cccnc3)cc(C(F)(F)F)c12	none
CCCN1C(=O)SC(CC(=O)Nc2cccc3ccccc23)C1=O (stereo not drawn)	none
Cc1cccnc1Nc1nc(-c2ccccn2)cs1	none
O=C1/C(=N\S(=O)(=O)c2cccs2)C([n+]2cccc(Cc3ccccc3)c2)=C([O-])c2ccccc21	KCNK9 inh -6.6
Cc1ccc2cccc(S(=O)(=O)Nc3ccc4c(c3)OCO4)c2n1	Kir21 block -5.32
Cc1cccn2c(=O)c3cc(C#N)c(=NC(=O)c4ccccc4)n(Cc4ccco4)c3nc12	KCNK3 block -9.1!, KCNK9 inh -7.3
O=C(CSc1nc2ccccc2o1)Nc1ccccc1N1CCOCC1	Kir21 block -8.8
Cc1ccc(NC(=S)N=Nc2c(O)n(C)c3ccc(S(=O)(=O)N4CCOCC4)cc23)cc1C	none
CCN(Cc1ccccc1)C(=O)C1CCC(CNc2c(N3CCOCC3)c(=O)c2=O)CC1 (stereo not drawn)	none
O=C(NC(=S)Nc1cccc(C(F)(F)F)c1)c1csnn1	KCNQ1 act 63, hERG protect 54
COC(=O)c1ccc(OCCN2CCCCCC2)cc1	none

From PubChem BioAssay
